Screens from PubChem.
CaV13 ICDI inh: Disruptors of the CACNA1D IQ motif to Ca2+-dependent inactivation inhibitor domain association, primary screening, Förster resonance energy transfer in intact living …; HEK cells, CFP/YFP FRET ICDI-IQ, plate reader, 10 min; percent FRET-ratio fall versus neutral wells; inhibition, % at 12.3 µM; 340,000 compounds, 0.098% hits; AID 743397;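 active = mean replicate inhibition of at least 30% and at least 1% of replicates passing that level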;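 note: 0% = median of the neutral control wells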
CAL PDZ FP-1: blocks peptide binding to human CAL PDZ domain. Q9HD26. purified CAL PDZ, TMR-peptide fluorescence polarization, 1 h. AID 504414. 330,000 compounds, 0.02% hits. inhibition, % at 20 µM;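 active = highest replicate inhibition of at least 40%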;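 note: plate controls were DMSO neutral control wells for no effect and unlabeled competitor peptide control wells for full effect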
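System: purified tagged CAL PDZ domain construct (CerCALP). Schedule: 1 h incubation at room temperature before polarization reading. Medium: 25 mM sodium phosphate pH 7.4, 150 mM NaCl, TCEP, IgG, Thesit. Read-out: percent inhibition from loss of millipolarization. Measured by: FP readout, S and P plane fluorescence. Probe or stimulus: fluorescent TMR peptide probe.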
LANA-H2B inh: blocks KSHV LANA binding to histone H2A/H2B. Q9QR71. cell-free LANA-H2A/H2B peptide, fluorescence polarization. inhibition, % (test concentration not listed). 320,000 compounds, 0.6% hits; in the data active = inhibition mostly above about 10%, no sharp cut-off; inactive = mostly below about 6.7%
LANA DNA inh: blocks KSHV LANA C-terminal domain binding to DNA. MBP-C-LANA/FAM-LBS DNA binding, fluorescence polarization. inhibition, % at 9 µM. 340,000 compounds, 0.078% hits;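 active = highest replicate inhibition at or above 60% at 9 µM, even if other replicates fall short; inactive = all replicates below 60% inhibition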;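 note: 0% = neutral control wells and 100% = 4 µM acridine orange control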
Keap1 Nrf2 FP: inhibitors of human Keap1-Nrf2 protein-protein interaction; inhibition, % at 9.4 µM; AID 504523; 340,000 compounds, 0.15% hits; Keap1 Kelch-Nrf2 peptide fluorescence polarization, 1536-well; in the data active = inhibition above about 12%;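 note: human Keap1 Kelch domain with fluorescein labeled Nrf2 9mer peptide probe; 0% = neutral control wells and 100% = peptide positive control; higher means more block of Keap1 binding to Nrf2 peptide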
Target sequence (Q14145 whole entry, looked up, the tested form may be a part): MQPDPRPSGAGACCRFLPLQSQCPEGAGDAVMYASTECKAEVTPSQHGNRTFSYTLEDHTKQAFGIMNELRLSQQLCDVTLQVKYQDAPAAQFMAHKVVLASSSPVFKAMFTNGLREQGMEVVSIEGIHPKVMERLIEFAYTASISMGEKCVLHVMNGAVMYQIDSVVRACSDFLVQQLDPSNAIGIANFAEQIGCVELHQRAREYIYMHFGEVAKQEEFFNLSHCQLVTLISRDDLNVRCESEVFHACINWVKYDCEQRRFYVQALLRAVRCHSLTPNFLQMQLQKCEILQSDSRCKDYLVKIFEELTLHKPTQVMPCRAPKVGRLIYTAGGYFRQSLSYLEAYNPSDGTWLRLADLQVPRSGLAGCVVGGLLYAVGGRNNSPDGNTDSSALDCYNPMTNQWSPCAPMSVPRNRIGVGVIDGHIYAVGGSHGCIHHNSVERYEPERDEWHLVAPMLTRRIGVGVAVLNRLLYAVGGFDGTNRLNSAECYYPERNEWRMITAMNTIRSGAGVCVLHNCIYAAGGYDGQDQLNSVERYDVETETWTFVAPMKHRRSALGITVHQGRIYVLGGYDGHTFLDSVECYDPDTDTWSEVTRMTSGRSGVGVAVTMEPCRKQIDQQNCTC
CAL PDZ FP-2: CAL PDZ (human) peptide binding inhibition; Q9HD26; purified CAL PDZ, TMR-peptide fluorescence polarization, 1 h; inhibition, % at 24.9 µM; 300,000 compounds, 0.92% hits; AID 602252;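 active = mean inhibition of at least 30% with at least half of replicates also reaching 30%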;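 note: 0% = DMSO neutral control and 100% = excess unlabeled competitor peptide PRC23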
An asterisk follows results filed as active; · = not tested or not shown; + = active, no number; ! = not confirmed by another sample. An excerpt weighted towards active compounds, which were near 1.5% of everything screened.

SMILES	CaV13 ICDI inh	CAL PDZ FP-1	LANA-H2B inh	LANA DNA inh	Keap1 Nrf2 FP	CAL PDZ FP-2
COc1ccc(NC(=O)c2cc3c(-c4ccc(OC)c(OC)c4)nn(C)c3s2)cc1OC	-4.5	9.9	-1.1	0.3	1.3	55.8*
Cc1ccc(C)c(NC(=O)CSc2c(C)n[nH]c2C)c1	3.9	15.7	-1.5	2.2	-0.6	61.3*
CN(C)C(=O)Oc1ccc[n+](C)c1	-5.3	0.7	73.5*!	-0.4	-3.4	-1.1
CC(=O)NC(Cc1ccccc1)C(C)=O (centres undefined)	-6.7	32.5	-5.1	4.3	6.1	100.5*
Cc1cc(C)n(-c2ccc(C(=O)N3CCC(CO)(Cc4ccccc4)CC3)cc2)n1	-4.1	-0.7	3.1	-0.9	-6.6	·
Cc1cc(C)c(C#N)c(Nc2cccc(C)c2C)n1	-20.6	3.6	1.3	-1.3	-1.0	82.9*
CC[C@@]1(C(=O)OC)N[C@H](CN(C)C(=O)Nc2ccc(OC)cc2)[C@@H]2C(=O)N(Cc3ccccc3)C(=O)[C@@H]21	-6.6	-0.6	+	-2.4	0.9	-2.2
COc1ccc(NC2CCCN(C(=O)c3csc(C(C)C)n3)C2)cc1 (centres undefined)	-2.4	0.7	0.3	1.1	-7.0	92.7*
C=CC[C@@H](CC(=O)NCCO)C(=O)N[C@H](COC(=O)[C@@H](CC=C)Cc1ccc(F)cc1)Cc1c[nH]c2ccccc12	-2.3	0.2	+	1.0	-5.2	-3.9
O=C(NCc1ccccc1)[C@@H]1CCCN1C(=O)[C@H]1CCCN1C(=O)c1ccccc1F	-9.9	·	·	·	·	·
COc1cc2c(c(OC)c1OC)C1(CCCCC1)CC2NCC=C(C)C (centres undefined)	-4.0	·	·	·	·	·
CC(C)c1ccc(S(=O)(=O)N(C)C2(C)CCS(=O)(=O)C2)cc1 (centres undefined)	-1.7	-5.3	-2.6	-0.3	3.7	-2.2
COc1ccc(C=O)c(OC)c1	-4.3	0.2	12.2*	0.7	-2.8	-2.5
O=C(CN1C(=O)CSc2ccc(S(=O)(=O)N3CCCCCC3)cc21)NCCc1ccccc1	-4.9	0.0	·	-0.5	-2.9	-0.5
Clc1ccc(OCCCc2nc(-c3cccnc3)no2)c(Cl)c1	-5.0	-1.3	-5.7	-0.1	-0.4	-2.2
Cc1ccc(NC(=O)C(C)OC(=O)COc2cccc(C(F)(F)F)c2)cc1 (centres undefined)	-14.2	0.3	18.7*	-0.3	-4.9	·
CCN(C[C@H]1N[C@@](CC)(C(=O)OC)[C@H]2C(=O)N(Cc3ccccc3)C(=O)[C@@H]12)S(=O)(=O)c1ccc(C)cc1	-3.5	-1.5	+	-1.2	-4.7	-2.4
COC(=O)c1ccsc1NS(C)(=O)=O	-4.5	·	·	·	·	·
O=C(O)CCC1(CCC(=O)O)CCCC(CCC(=O)O)(CCC(=O)O)C1=O	-5.0	0.2	·	2.3	-2.7	79.9*
O=c1cc(-c2ccccc2)oc2cc(O)c(O)c(O)c12	·	1.1	·	3.9	-1.0	-2.9
CCOCCCNC(=O)c1ccc2c(=O)n(Cc3ccc4c(c3)OCO4)c(=S)[nH]c2c1	3.1	34.5	-3.5	-2.1	-4.0	36.8*
Cc1cc2nc(/C(C#N)=C/c3ccncc3)[nH]c2cc1C	-7.1	15.1	0.1	1.9	-5.7	107.1*
O=C1CC2(CCN(C(=O)c3ccc(F)cc3)CC2)Oc2ccccc21	-2.2	-0.5	-1.5	0.0	-4.7	-6.6
COCCN1Cc2cc(C(=O)OC)c3c(c2C1=O)c1cc(F)ccc1n3C(=O)c1ccccc1	-3.7	·	·	·	·	·
CCn1nc(C)c(CNC(=O)c2ccc(OC3CCN(Cc4ccccn4)CC3)cc2)c1C	·	-0.7	5.9	0.4	0.6	50.2*
SMILES	CaV13 ICDI inh	CAL PDZ FP-1	LANA-H2B inh	LANA DNA inh	Keap1 Nrf2 FP	CAL PDZ FP-2
CCN=C1NC(c2ccc(C(F)(F)F)cc2)C(C(=O)OC)=C(C)N1Cc1ccccc1C(F)(F)F (centres undefined)	-1.9	·	·	·	·	·
COCCOc1nc2c(c(=O)n(C)c(=O)n2C)n1CCc1ccccc1	·	-2.5	11.0*	-0.3	-5.5	-0.7
Cn1cccc1/C=N/NC(=O)c1cccs1	-7.0	-2.0	0.4	-0.4	2.1	-1.6
CCOCCn1c(CN2CCCC(C)C2)nc2c1c(=O)n(C)c(=O)n2C (centres undefined)	-3.3	-0.5	1.4	0.5	2.5	·
CC1CCCCC1NC(=O)C1CCN(S(=O)(=O)N2CCOCC2)CC1 (centres undefined)	-4.7	-0.2	25.9*	2.0	1.6	·
CC(C)[C@H](NC(=O)c1ccccc1)C(=O)N1CCC[C@H]1C(=O)NCCc1ccccc1Cl	-0.8	·	·	·	·	·
CC(=O)NC12CC3CC(C1)CC(C(=O)Nc1cccc(S(=O)(=O)N4CCCCCC4)c1)(C3)C2	-1.8	-1.9	·	-0.3	0.4	193.7*
CN(C)/C=C/C(=O)c1c(F)cccc1F	93.9*	-1.0	-14.5	2.1	-1.4	-2.6
C=CCN(c1ccc(F)cc1)S(=O)(=O)c1cc(C(=O)OCC(=O)N(C)C2CCS(=O)(=O)C2)ccc1Cl (centres undefined)	-3.9	-0.5	0.8	-6.7	1.6	39.5*
Cc1ccc(S(=O)(=O)N2CCOC2CNC(=O)C(=O)NCCCc2ccccc2)cc1 (centres undefined)	·	-0.5	-2.8	-1.5	-5.2	-2.0
CCN(Cc1ccccc1)C(=O)CCS(=O)(=O)c1cc2c(cc1Cl)NC(=O)CO2	-6.4	-1.2	1.2	0.8	-7.2	·
COc1ccccc1N1CCN(C(=O)c2cc3ccccc3[nH]2)CC1	-4.2	-1.6	-4.9	1.2	-0.2	-2.1
COc1ccc(CNC(=O)CN2C(=O)CSc3ccc(S(=O)(=O)N4CCOCC4)cc32)c(OC)c1	-16.0	-0.7	3.1	0.4	-6.8	-4.6
COc1ccc(OC)c(C(=O)CSc2nnnn2C)c1	-3.7	-2.9	-4.7	0.7	3.4	-1.1
C[C@H](CO)N1C[C@H](C)[C@@H](CN(C)S(=O)(=O)c2ccc(F)cc2)Oc2c(NC(=O)Nc3ccc(C(F)(F)F)cc3)cccc2C1=O	-4.7	-0.1	-2.8	-0.4	5.7	-0.1
Cc1nnsc1C(=O)NC1CCCc2c1cnn2-c1ccc(C(C)(C)C)cc1 (centres undefined)	-9.8	-1.3	0.3	-1.4	-1.3	59.6*
O=C(N[C@H](Cc1ccccc1)C(=O)N1CCN(CC(=O)N2CCCC2)CC1)[C@H]1O[C@@H](n2ccc(=O)[nH]c2=O)[C@H](O)[C@@H]1O	-3.1	·	·	·	·	·
N#C/C(=C\c1ccncc1)c1nc2ccccc2[nH]1	-6.8	0.0	·	-2.2	-7.1	-5.9
CCN(CC)c1ccc(N2C(=O)c3ccccc3C2=O)cc1	-5.3	·	-0.3	-0.2	-5.0	101.7*
Cc1nc(NCCCN2CCOCC2)c2cnn(-c3ccccc3)c2n1	-3.6	-0.6	·	-0.4	-2.9	36.0*
CC(C)c1ccc(NC2CCCN(C(=O)c3ccnn3C)C2)cc1 (centres undefined)	-3.4	-0.5	1.8	-1.7	1.4	55.3*
